Shown are actives, neighbours in structure and some others; about 3% of the full set was active somewhere.
M4 ag – CHRM4 agonism in calcium assay; P08173; actives 0.14% (n = 360,000); CHO-K1 hM4/Gqi5, Fluo-8 calcium fluorescence; vehicle 0%, full acetylcholine response 100%; activation, % at 3 µM; AID 624127;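 active = activation above the run mean over all test wells plus 3 SD, cut at about 32% in these data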;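 note: peak over basal fluorescence ratio per well then scaled between controls; 0% = DMSO wells and 100% = acetylcholine at EC100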
Target sequence (P08173 whole entry, looked up): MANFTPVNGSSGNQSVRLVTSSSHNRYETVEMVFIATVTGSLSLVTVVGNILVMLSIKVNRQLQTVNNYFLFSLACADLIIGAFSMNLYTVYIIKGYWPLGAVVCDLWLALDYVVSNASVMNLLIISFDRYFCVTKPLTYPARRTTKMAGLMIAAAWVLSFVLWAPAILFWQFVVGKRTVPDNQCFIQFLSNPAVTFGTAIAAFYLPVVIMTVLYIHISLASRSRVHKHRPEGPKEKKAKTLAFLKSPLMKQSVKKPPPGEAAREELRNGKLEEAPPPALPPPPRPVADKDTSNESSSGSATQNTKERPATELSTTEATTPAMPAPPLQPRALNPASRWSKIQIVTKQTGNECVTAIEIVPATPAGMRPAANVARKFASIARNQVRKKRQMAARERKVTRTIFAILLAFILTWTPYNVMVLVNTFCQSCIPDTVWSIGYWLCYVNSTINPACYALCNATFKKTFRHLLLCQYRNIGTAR
TAAR1 agonist – human TAAR1 agonism. actives 0.99% (n = 360,000). CHO RD-HGA16 TAAR1, Fluo-8 calcium fluorescence; vehicle wells 0%, saturating PEA agonist 100%. activation, % at 3 µM. Q96RJ0;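 active = activation above the mean activation of all test compounds in the run plus 3 SD, cut at about 38% in these data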
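Test system: RD-HGA16 (CHO) cells co-expressing Gα16 and hTAAR1 | Doses: Single dose, 3 µM | Schedule: 17-24 h seeding, 75 min 37 °C dye, 30 min RT | Evaluation: % activation from peak over basal fluorescence ratio, DMSO-to-PEA scaled | Technique: Kinetic Fluo-8 calcium fluorescence | Benchmarks: Low control DMSO, high control PEA (EC100)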
TAAR1 antagonist – antagonists of human TAAR1; CHO RD-HGA16 TAAR1, Fluo-8 calcium fluorescence, antagonist; inhibition, % at 3 µM; actives 1.5% (n = 360,000); Q96RJ0; AID 624466;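 active = inhibition above a per-plate cutoff, the mean inhibition of test compounds on that plate plus 3 SD, cut at about 49% in these data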;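 note: 0% = DMSO plus EC80 beta-PEA response and 100% = DMSO alone without agonist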
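Test system – hTAAR1-expressing CHO RD-HGA16 cells, Gα16-coupled · Reagent – β-PEA at EC80 concentration, post-compound challenge · Compound dosing – 3 µM, single point · Timing – 140 s kinetic read after compound, 140 s after agonist · Detection – Fluo-8 intracellular calcium dye fluorescence, real-time kinetic reads · Control set – DMSO and EC80 PEA controls · Repeats – n of 1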
CHRM4 PAM – positive allosteric modulators of human muscarinic M4 receptor | P08173 | CHO-K1 hM4/Gqi5, Fluo-8 calcium fluorescence, ACh EC20; 0% = ACh EC20, 100% = maximal ACh | activation, % at 3 µM | actives 0.4% (n = 360,000) | AID 624126;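 active = activation above its plate's cutoff, the mean activation of sample wells plus 3 SD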
M4 antag – CHRM4 antagonism in calcium assay; P08173; CHO-hM4 cells, ACh EC80, Fluo-8 calcium fluorescence; inhibition, % at 3 µM; actives 0.73% (n = 360,000); AID 624125;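 active = inhibition above its plate's cutoff, the mean inhibition of sample wells plus 3 SD, cut at about 27% in these data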;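 note: 0% = acetylcholine EC80 with DMSO and 100% = DMSO without agonist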
nonsel antag count – nonselective antagonist in TAAR1 antagonist counter-screen. shares compounds with TAAR1 antagonist. counterscreen cell line, calcium fluorescence, antagonist mode. inhibition, % at 3 µM. actives 77% (n = 2,400); in the data active = inhibition above about 22%;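 note: CHO-Ga16 host cells stimulated with ATP at an EC80 level; 0% = agonist EC80 plus vehicle and 100% = vehicle without agonist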
TAAR1 ant conf – confirmation of human TAAR1 antagonists | TAAR1-expressing cells, fluorescence antagonist read-out | inhibition, % at 3 µM | shares compounds with TAAR1 antagonist | actives 40% (n = 2,400); in the data active = inhibition above about 49%;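 note: CHO-Ga16 host cells challenged with agonist PEA near its EC80; 0% = agonist at EC80 plus vehicle and 100% = vehicle with no agonist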
Ga16 ag counter – nonselective Ga16 agonism, counter-screen; shares compounds with TAAR1 antagonist; Ga16-expressing cells, calcium fluorescence, agonist counterscreen; activation, % at 3 µM; actives 18% (n = 2,400); in the data active = activation above about 12%;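 note: 0% = vehicle wells and 100% = saturating stimulus response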
TAAR1 ag counter – activates human TAAR1 in antagonist counter-screen; actives 2% (n = 2,400); hTAAR1 cell line, fluorescence activation, agonist mode; AID 651955; shares compounds with TAAR1 antagonist; activation, % at 3 µM; in the data active = activation above about 37%;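 note: CHO cells stably expressing TAAR1 with calcium dye readout; 0% = DMSO vehicle and 100% = full agonist response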
An asterisk follows results filed as active; · = no result given.

SMILES	M4 ag	TAAR1 agonist	TAAR1 antagonist	CHRM4 PAM	M4 antag	nonsel antag count	TAAR1 ant conf	Ga16 ag counter	TAAR1 ag counter
O=C(N/N=C/c1cccc(NC(=O)c2ccc(Cl)cc2)c1)c1cccc(O)c1	9	4	73*	-12	18	26*	38	6	5
O=C(C1=C[C@@H](c2csc3ccccc23)C[C@@H](OCc2ccc(CO)cc2)O1)N1CCOCC1	15	32	57*	-5	-1	26*	35	6	6
CCN(CC)C(=O)N1c2ccccc2Sc2ccccc21	-2	-3	-2	-4	2	·	·	·	·
CC(=O)N1CCN(C(=O)c2cc(-c3cccc4ccccc34)nc3ccccc23)CC1	20	12	67*	-8	-8	33*	48	9	10
COc1ccccc1N(C)S(=O)(=O)c1ccc(C(=O)Nc2ccc(C(N)=O)cc2)cc1	5	9	54*	3	-1	24*	30	4	5
C[C@H](CO)N1C[C@H](C)[C@H](CN(C)C(=O)Nc2ccc(F)cc2)Oc2ncc(Br)cc2C1=O	·	2	-11	·	·	·	·	·	·
O=C(Cc1ccccc1F)Nc1ccc(SC(F)F)cc1	1	4	1	9	4	·	·	·	·
O=S1(=O)N[C@H](Cc2ccccc2)COc2cc(F)ccc21	·	-1	-23	·	·	·	·	·	·
CN(CCOc1ccc(Cl)cc1)C(=O)c1cc(-c2ccco2)nc2ccccc12	22	15	74*	-10	19	40*	59*	9	9
COc1ccc(C2CC(c3ccccc3)=NN2C(=O)COC(=O)CNC(=O)c2ccccc2)cc1 (stereo unspecified)	3	32	67*	-1	-4	43*	54*	22*	37
COc1cccc(C(=O)N[C@H](C(=O)N2CCC[C@H]2C(=O)NCc2ccccc2)c2ccccc2)c1	·	1	0	·	·	·	·	·	·
CC(C)(C)OC(=O)CNC(=O)c1[nH]cnc1C(=O)NCCCCCNC(=O)OC(C)(C)C	35*	29	68*	-15	22	41*	60*	16*	16
OCC[C@@H]1C[C@H](O)[C@@H](O)[C@@]2(OCCc3cc(C(F)(F)F)ccc32)O1	·	4	19	·	·	·	·	·	·
CCOc1ccc(N2C(=O)C(Cl)=C(Nc3ccccc3O)C2=O)cc1	19	15	57*	-9	-10	28*	39	12*	7
NC(=O)c1ccsc1NC(=O)COC(=O)Cc1ccsc1	10	12	26	-8	4	·	·	·	·
Cc1ccc(C(=O)C(C)OC(=O)Cc2c[nH]c3ccccc23)cc1 (stereo unspecified)	0	1	-6	2	-3	·	·	·	·
O=C(NCc1ccco1)c1cccc(Nc2nc3ccc(Br)cc3[nH]2)c1	10	18	56*	4	0	24*	27	5	12
O=C(c1cn(-c2ccccc2)nc1-c1cccs1)N1CCN(c2ccc(F)cc2)CC1	9	9	56*	-10	12	17	23	2	2
COc1ccc(-c2cc(C(=O)OCC(=O)NC3CC3)c3ccccc3n2)cc1	7	19	-11	7	-2	·	·	·	·
COc1cc(-c2cc(C(=O)Nc3ccc(O)cc3)c3ccccc3n2)cc(OC)c1OC	13	13	58*	-14	-5	27*	46	8	11
O=C1c2c(-c3ccc(Br)cc3)noc2CCN1Cc1cn(-c2ccccc2)nn1	10	3	-30	3	-1	·	·	·	·
CCOc1ccc(-c2c(C)sc3nc[nH]c(=O)c23)cc1	18	14	76*	-7	9	26*	47	8	7
CC(C)c1[nH]nc2c1C(c1ccccc1)N(Cc1ccccc1)C2=O (stereo unspecified)	·	7	-3	·	·	·	·	·	·
COc1ccc(Br)cc1CN(C)C(=O)c1ccccc1OCc1c(C)noc1C	19	9	57*	-5	0	23*	33	7	4
CCc1ccccc1N1CC(C(=O)Nc2cc(S(=O)(=O)N3CCCC3)ccc2Cl)CC1=O (stereo unspecified)	9	13	22	-9	2	·	·	·	·
SMILES	M4 ag	TAAR1 agonist	TAAR1 antagonist	CHRM4 PAM	M4 antag	nonsel antag count	TAAR1 ant conf	Ga16 ag counter	TAAR1 ag counter
O=C1CCCc2c1cc(C(=O)O)c(=O)n2-c1ccccc1	2	2	4	5	-1	·	·	·	·
NS(=O)(=O)c1cccc(NC(=O)c2cc(-c3cccs3)nc3ccccc23)c1	13	11	67*	-22	30*	37*	50*	8	10
COC(=O)c1cc2c(c3c4cc(F)ccc4n(S(=O)(=O)c4ccc(C)cc4)c13)C(=O)N(Cc1ccccc1OC)C2	·	3	-6	·	·	·	·	·	·
NS(=O)(=O)c1ccc(CNC(=O)c2cc(-c3cccs3)nc3ccccc23)cc1	16	15	69*	-20	30*	36*	51*	9	12
Cc1ccc(-c2cc(-c3ccc(F)cc3)c(C#N)c(N)n2)o1	3	-1	57*	-2	11	17	35	-1	-2
CCOC(=O)Nc1ccc2c(C)cc(=O)oc2c1	3	12	-11	5	4	·	·	·	·
CC(=O)N(C)c1ccc(NC(=O)Nc2ccc(C)cc2)cc1	14	26	57*	-11	-6	19	44	10	20
O=C(Nc1cccnc1)c1cc(F)c(F)cc1Cl	0	8	-19	3	-8	·	·	·	·
Cc1cc(C(=O)COC(=O)c2nccnc2N)c(C)n1C	1	-3	105*	5	-5	11	7	-1	-2
O=C(NC1CCCCC1)c1cc(-c2ccc(F)cc2)on1	1	0	4	1	3	·	·	·	·
CCOC(=O)C1=C(C)NC(C)=C(C(=O)OCC)C1C(=O)OCC(=O)NC1(C#N)CCCCC1	26	17	63*	-2	11	29*	54*	9	9

Source: PubChem BioAssay (The Scripps Research Institute Molecular Screening Center)
